Laboratory results published in ChEMBL document CHEMBL1121685, “Development of new mitomycin C and porfiromycin analogues” (J Med Chem, 1981).

Assays:
[1] = test system: Mus musculus; assay: Effect of compound on total white blood cell count in BDG1 male mice, after intraperitoneal administration at a dose of 59.0 mg/kg on day 7; type: functional
Procedure, shortened: (§1)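 Single ip dose given on day 0 to BDG₁ male mice. Total white blood cell count measured on days 3, 5 and 7, expressed as % change from control. Highest dose was at the LD₅₀, or at twice the optimal dose where so footnoted. Significance reported at p ≤ 0.05 and p ≤ 0.01. D marks death of one or more mice.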

[2] = test system: Mus musculus; assay: Effect of compound on total white blood cell count in BDG1 male mice, after intraperitoneal administration at a dose of 33.18 mg/kg on day 3; type: functional
Procedure, shortened: (§2)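 Single ip dose given on day 0 to BDG1 male mice over a descending dose series. Total white blood cell count is expressed as % change from untreated control on days 3, 5 and 7. Significance is flagged at p ≤ 0.05 and p ≤ 0.01.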

[3] = test system: Mus musculus; assay: Effect of compound on total white blood cell count in BDG1 male mice, after intraperitoneal administration at a dose of 59.0 mg/kg on day 5; type: functional; procedure, shortened: as §1
[4] = test system: Mus musculus; assay: Effect of compound on total white blood cell count in BDG1 male mice, after intraperitoneal administration at a dose of 33.18 mg/kg on day 5; type: functional; procedure, shortened: as §2
[5] = test system: Mus musculus; assay: Effect of compound on total white blood cell count in BDG1 male mice, after intraperitoneal administration at a dose of 44.25 mg/kg on day 7; type: functional; procedure, shortened: as §1
[6] = test system: Mus musculus; assay: Effect of compound on total white blood cell count in BDG1 male mice, after intraperitoneal administration at a dose of 33.18 mg/kg on day 7; type: functional; procedure, shortened: as §2
[7] = test system: Mus musculus; assay: Minimum effective dose that show activity against P-388 murine leukemia cells in CDF1 female mice, after intraperitoneal administration (optimal dose is 25.6 mg/kg); type: functional; settings: P388, ip, read-out: MED
Procedure, shortened: (§3)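 10⁶ P-388 ascites cells implanted ip in CDF₁ female mice. Six mice per dose, 10 saline-injected controls, and a concurrent mitomycin C reference group. %T/C = median survival time of treated/control × 100. MED is the lowest dose giving %T/C > 125. Therapeutic ratio = optimal dose/MED.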

[8] = test system: Mus musculus; assay: Antitumor activity against P-388 murine leukemia cells in CDF1 female mice after intraperitoneal administration at the specified optimal dose of 25.6 mg/kg; type: functional
[9] = test system: Mus musculus; assay: Effect of compound on total white blood cell count in BDG1 male mice, after intraperitoneal administration at a dose of 44.25 mg/kg on day 3; type: functional; procedure, shortened: as §1
[10] = Therapeutic ratio is expressed as ratio of optimal dose and minimum effective dose; type: ADME; settings: mouse; read-out: TR; procedure, shortened: as §3
[11] = test system: Mus musculus; assay: Effect of compound on total white blood cell count in BDG1 male mice, after intraperitoneal administration at a dose of 59.0 mg/kg on day 3; type: functional; procedure, shortened: as §1
[12] = test system: Mus musculus; assay: Effect of compound on total white blood cell count in BDG1 male mice, after intraperitoneal administration at a dose of 44.25 mg/kg on day 5; type: functional; procedure, shortened: as §1
[13] = test system: Mus musculus; assay: Effect of compound on total white blood cell count in BDG1 male mice, after intraperitoneal administration of a compound of 2.83 mg/kg on day 3; type: functional
[14] = test system: Mus musculus; assay: Effect of compound on total white blood cell count in BDG1 male mice, after intraperitoneal administration at a dose of 3.77 mg/kg on day 5; type: functional; procedure, shortened: as §2
[15] = test system: Mus musculus; assay: Effect of compound on total white blood cell count in BDG1 male mice, after intraperitoneal administration at a dose of 5.03 mg/kg on day 7; type: functional; procedure, shortened: as §1
[16] = test system: Mus musculus; assay: Effect of compound on total white blood cell count in BDG1 male mice, after intraperitoneal administration at a dose of 6.7 mg/kg on day 7; type: functional; procedure, shortened: as §1
[17] = test system: Mus musculus; assay: Effect of compound on total white blood cell count in BDG1 male mice, after intraperitoneal administration at a dose of 2.83 mg/kg on day 5; type: functional; procedure, shortened: as §2
[18] = test system: Mus musculus; assay: Effect of compound on total white blood cell count in BDG1 male mice, after intraperitoneal administration at a dose of 5.03 mg/kg on day 5; type: functional; procedure, shortened: as §1
[19] = test system: Mus musculus; assay: Effect of compound on total white blood cell count in BDG1 male mice, after intraperitoneal administration at a dose of 6.7 mg/kg on day 5; type: functional; procedure, shortened: as §1
[20] = test system: Mus musculus; assay: Minimum effective dose that show activity against P-388 murine leukemia cells in CDF1 female mice, after intraperitoneal administration (optimal dose is 3.2 mg/kg); type: functional; settings: P388, ip, read-out: MED; procedure, shortened: as §3
[21] = test system: Mus musculus; assay: Effect of compound on total white blood cell count in BDG1 male mice, after intraperitoneal administration at a dose of 2.83 mg/kg on day 7; type: functional; procedure, shortened: as §2
[22] = test system: Mus musculus; assay: Effect of compound on total white blood cell count in BDG1 male mice, after intraperitoneal administration at a dose of 5.03 mg/kg on day 3; type: functional; procedure, shortened: as §1
[23] = test system: Mus musculus; assay: Antitumor activity against P-388 murine leukemia cells in CDF1 female mice after intraperitoneal administration at the specified optimal dose of 3.2 mg/kg; type: functional
[24] = test system: Mus musculus; assay: Effect of compound on total white blood cell count in BDG1 male mice, after intraperitoneal administration at a dose of 6.7 mg/kg on day 3; type: functional; procedure, shortened: as §1
[25] = test system: Mus musculus; assay: Effect of compound on total white blood cell count in BDG1 male mice, after intraperitoneal administration at a dose of 3.77 mg/kg on day 3; type: functional; procedure, shortened: as §2
[26] = test system: Mus musculus; assay: Effect of compound on total white blood cell count in BDG1 male mice, after intraperitoneal administration at a dose of 3.77 mg/kg on day 7; type: functional; procedure, shortened: as §2

C#CCNC1=C(C)C(=O)C2=C(C1=O)[C@H](COC(N)=O)C1(OC)[C@H]3[C@@H](CN21)N3C (some centres not stated)
Change [1]: -77% | Change [2]: -64% | Change [3]: -84% | Change [4]: -66% | Change [5]: -67% | Change [6]: -49% | minimal effective dose [7]: 1.6 mg/kg | T/C [8]: 300% | Change [9]: -74% | selectivity ratio [10]: 16 | Change [11]: -80% | Change [12]: -69%

COC12[C@@H](COC(N)=O)C3=C(C(=O)C(C)=C(N4CC4C)C3=O)N1C[C@@H]1[C@H]2N1C (some centres not stated)
Change [13]: -31% | Change [14]: -25% | Change [15]: -4% | Change [16]: -37% | Change [17]: -21% | Change [18]: -44% | Change [19]: -49% | minimal effective dose [20]: 0.4 mg/kg | Change [21]: 2% | Change [22]: -31% | selectivity ratio [10]: 8 | T/C [23]: 163% | Change [24]: -28% | Change [25]: -30% | Change [26]: -11%
